High-throughput results deposited in PubChem by Sanford-Burnham Center for Chemical Genomics.
In the library only some 2.5% were active in any assay of this set; here they are far more common.
SENP1 inh: SENP1 (human) catalytic domain inhibition; recombinant SENP1 catalytic domain, CyPet-SUMO1-YPet FRET cleavage; inhibition, % at 10 µM; hit rate 0.21% among 360,000; AID 624204;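 active = inhibition at least 30% at 10 µM, raw YFP signal under a set limit, fluorescence ratio 0.5 to 1.5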
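Compound: 10 µM single point, 0.5% DMSO; Test system: hSENP1 catalytic domain, recombinant; Timing: 50 min reaction at room temperature; Technique: FRET, CFP and YFP emission; Control set: no-enzyme wells low, DMSO-plus-enzyme wells high control.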
SENP8 block-1: inhibitors of human SENP8 protease. AID 602440. inhibition, % at 20 µM. Q96LD8. hit rate 0.64% among 360,000. recombinant SENP8, Nedd8 substrate fluorescence; in the data active = inhibition mostly above about 40%, no sharp cut-off; inactive = mostly below about 27%
Target sequence (Q96LD8 whole entry, looked up): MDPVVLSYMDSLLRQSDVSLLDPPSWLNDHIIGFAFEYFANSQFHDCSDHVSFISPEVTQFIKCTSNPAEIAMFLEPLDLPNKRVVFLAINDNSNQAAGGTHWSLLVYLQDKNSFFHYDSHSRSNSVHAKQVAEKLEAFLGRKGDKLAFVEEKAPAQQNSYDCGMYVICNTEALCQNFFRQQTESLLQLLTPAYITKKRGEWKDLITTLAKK
SENP7 inh: blocks the human protease SENP7. Q9BQF6. recombinant SENP7, Z-RLRGG-aminoluciferin luminescence, 40 min. inhibition, % at 5 µM. hit rate 1.5% among 330,000;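 active = inhibition above about 50% at the single test dose, limit read from the data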
Target sequence (Q9BQF6 706-1050 limits assumed): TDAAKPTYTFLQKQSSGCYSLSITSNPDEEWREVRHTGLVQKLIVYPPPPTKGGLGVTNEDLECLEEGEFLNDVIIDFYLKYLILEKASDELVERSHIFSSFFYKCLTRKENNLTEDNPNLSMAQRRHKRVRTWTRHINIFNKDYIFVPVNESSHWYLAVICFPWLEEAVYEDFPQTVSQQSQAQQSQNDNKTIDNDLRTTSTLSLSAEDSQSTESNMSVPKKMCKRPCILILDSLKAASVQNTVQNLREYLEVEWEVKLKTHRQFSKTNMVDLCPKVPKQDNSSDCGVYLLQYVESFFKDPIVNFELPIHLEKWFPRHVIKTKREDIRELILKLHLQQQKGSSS
SENP8 block-2: inhibitors of human SENP8 protease; inhibition, % at 10 µM; Q96LD8; purified SENP8, Z-RLRGG-aminoluciferin cleavage, luminescence; hit rate 1.2% among 330,000; in the data active = inhibition above about 50%
SENP6 inh: blocks the human protease SENP6. Q9GZR1. Recombinant SENP6 catalytic domain, aminoluciferin luminescence. inhibition, % at 10 µM. hit rate 1.8% among 330,000;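 active = inhibition above about 50% at the single tested dose, limit read from the data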
SENP8 confirm: human SENP8 inhibition, confirmed; hit rate 40% among 6,200; shares compounds with SENP7 inh; Recombinant SENP8, Z-RLRGG-aminoluciferin luminescence, 60 min; inhibition, % at 12.5 µM;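 active = mean inhibition across replicates above about 50%, limit read from the data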
SENP6 confirm: confirmation of human SENP6 protease inhibitors; shares compounds with SENP7 inh; recombinant SENP6, Z-RLRGG-aminoluciferin luminescence; inhibition, % at 12.5 µM; hit rate 58% among 6,200
SENP7 conf: confirmation of human SENP7 protease inhibitors | hit rate 69% among 6,200 | inhibition, % at 12.5 µM | AID 488917 | shares compounds with SENP7 inh | recombinant SENP7, Z-RLRGG-aminoluciferin luminescence, 40 min
Casp3 SENP sel: selectivity test for SENP inhibitors: human caspase-3 inhibition; shares compounds with SENP7 inh; purified caspase-3, Z-DEVD-aminoluciferin luminescence, 60 min; inhibition, % at 12.5 µM; hit rate 60% among 6,200;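 active = mean inhibition above about 50%, limit read from the data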
Luc interf: luminescence interference (SENP counter-screen); shares compounds with SENP7 inh; Pre-incubated SENP8/Z-RLRGG-aminoluciferin, luciferase luminescence interference; inhibition, % at 12.5 µM; hit rate 39% among 6,200;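 active = mean inhibition above about 50% when retested at one dose, limit read from the data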
Numbers stand for hits; i = inactive; nt = no result shown.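 The calls were made as follows, unless noted: active = mean inhibition above about 50% in the one-dose retest (limit read from the data); inactive = the rest.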

SMILES	SENP1 inh	SENP8 block-1	SENP7 inh	SENP8 block-2	SENP6 inh	SENP8 confirm	SENP6 confirm	SENP7 conf	Casp3 SENP sel	Luc interf
CC(C)(CN=C1NS(=O)(=O)c2ccccc21)CNC(=O)c1ccccc1	i	i	i	i	i	nt	nt	nt	nt	nt
Cc1ccc(C(=O)O/N=C(\N)c2nonc2N)cc1	i	i	100.9	97.2	97.5	97.8	98.3	101.4	97.2	97.2
Clc1cccc(-c2ccc(-c3nc4ccccn4c3NCc3ccccc3)cc2)c1	i	i	53.4	64.8	i	i	i	71.1	i	i
CN1/C(=C\C(=O)C[n+]2ccc3ccccc3c2)C(C)(C)c2ccccc21	i	i	i	i	i	nt	nt	nt	nt	nt
O=C(Nc1ccc2c(c1)CCC2)c1cnccn1	i	i	i	i	52	55	52	83	77	i
CC1CN(CC(=O)Nc2nc3ccccc3s2)CC(C)O1 (stereo unspecified)	i	i	i	i	i	nt	nt	nt	nt	nt
Cc1c(S(=O)(=O)N2CCOCC2)c(=O)n(C)c(=O)n1C	i	i	i	i	i	nt	nt	nt	nt	nt
Clc1ccc(-c2cc3ccccc3[nH]2)cc1	i	i	i	i	71	i	i	78	i	i
CC1=NN(c2ccccc2)C(=O)/C1=C/c1ccc(-c2ccc(C)c(C(=O)O)c2)o1	nt	nt	i	i	i	nt	nt	nt	nt	nt
C=CCN(CC=C)c1cnn(-c2nc3ccccc3[nH]2)c(=O)c1Cl	i	i	76.5	58.0	86.6	71.0	76.6	94.3	91.2	i
Clc1ccc(-c2nc(-c3ccccn3)no2)cc1Cl	i	i	98	96	92	91	94	98	93	76
COc1ccc(N2CCN(C(=O)c3cn(CC4CCCCC4)nn3)CC2)cc1	i	i	i	i	i	nt	nt	nt	nt	nt
Cc1nc(NC(=O)c2ccc(F)cc2)sc1C(=O)Nc1ccc2c(c1)CCC2	i	i	i	i	i	nt	nt	nt	nt	nt
O=C(Oc1ccccc1)c1ccc(COC(=O)c2cnccn2)cc1	i	i	89	76	94	i	80	97	87	85
Cc1cccc(C)c1NC(=O)Nc1ccc(S(N)(=O)=O)cc1	i	i	i	i	i	nt	nt	nt	nt	nt
O=c1c(-c2ccc(F)cc2)coc2c3c(ccc12)OCCO3	i	i	76	i	i	i	i	i	i	i
CC(C)Oc1ccc(NC(=O)Oc2ccccc2)cc1	i	i	i	80	88	i	100	103	98	94
CCCCC(=O)Nc1ccc(N2CCN(C(=O)c3ccco3)CC2)cc1	i	i	i	i	i	nt	nt	nt	nt	nt
CCCOc1ccc(-c2nnc(-c3cccs3)o2)cc1	i	i	i	i	80	i	i	i	i	i
CS/C(Nc1cc(Cl)ccc1Cl)=C(/C#N)C(=O)c1ccco1	i	i	89.0	94.3	97.1	92.1	93.8	97.7	90.6	96.6
O=[N+]([O-])c1ccc2cn(-c3ccccc3)nc2c1	i	i	81.2	60.5	i	i	69.6	91.7	69.1	i
Cc1ccc(C)c(-c2nc3cc(N)ccc3o2)c1	i	i	i	i	55	i	i	69	i	50
CN1C(=O)/C(=C\c2cccc(OCc3ccccc3)c2)SC1=S	i	i	i	i	i	nt	nt	nt	nt	nt
N/C(=N/OCC(=O)Nc1cccc2ccccc12)c1nonc1N	i	i	i	i	i	nt	nt	nt	nt	nt
CCOC(=O)c1ccc(OCC(=O)c2ccc(O)cc2O)cc1	i	i	i	i	55	i	i	64	66	i
SMILES	SENP1 inh	SENP8 block-1	SENP7 inh	SENP8 block-2	SENP6 inh	SENP8 confirm	SENP6 confirm	SENP7 conf	Casp3 SENP sel	Luc interf
CCOC(=O)c1sc(NC(=O)c2cc3ccccc3o2)nc1C	i	i	i	i	i	nt	nt	nt	nt	nt
CCN(C(=O)COC(=O)c1cc(-c2ccc3cc(OC)ccc3c2)nc2ccccc12)C1CCS(=O)(=O)C1 (stereo unspecified)	nt	nt	92	89	94	i	74	i	77	i
CCc1ccc(C2=NN(S(C)(=O)=O)C(c3cccs3)C2)cc1 (stereo unspecified)	i	i	92	83	96	90	90	99	90	86
O=c1c2ccccc2nnn1CSc1ccc2ccccc2n1	i	i	i	i	i	nt	nt	nt	nt	nt
COc1ccc(/C=C2/SC(=S)N(CC(=O)O)C2=O)cc1OCc1ccc(Cl)cc1	i	i	i	i	i	nt	nt	nt	nt	nt
O=C(Nc1nc(-c2ccc([N+](=O)[O-])cc2)cs1)c1c(F)cccc1F	i	i	i	i	i	nt	nt	nt	nt	nt
COC(=O)Cc1ccc2sc(-c3ccccc3)nc2c1	i	i	100	94	94	96	98	101	96	94
COC(=O)c1ccc(-c2nc3cc(N)ccc3o2)cc1	i	i	73	69	85	i	i	74	54	i
COc1ccc(-c2csc(C)n2)cc1	i	i	i	i	i	nt	nt	nt	nt	nt
C[C@H](NC(=O)OC(C)(C)C)C(=O)N/N=C/c1cccc2nccnc12	i	i	i	i	i	nt	nt	nt	nt	nt
Fc1ccc2nc(Nc3ccccc3)sc2c1	i	i	72	64	i	81	81	95	58	82
COc1cccc(-c2nc3ccc(O)cc3c(=O)o2)c1	i	i	87	74	89	i	81	96	80	87
COc1ccc(-c2cc(C(=O)N3CCCCCC3)no2)cc1OC	i	i	i	i	i	nt	nt	nt	nt	nt
CN(C)c1ccc(N/C=C/C(=O)c2ccccc2)cc1	i	i	102	95	96	70	94	100	97	i
O=c1c2ccccc2sn1-c1ccc(F)cc1	i	i	i	74	82	84	84	96	91	84
Nc1nccc(/C=C/c2ccc(Cl)cc2)n1	i	i	75	75	80	74	85	94	79	i
COc1ccc(OC)c(NC(=O)CCCCCn2nnc3ccccc3c2=O)c1	i	i	i	i	i	nt	nt	nt	nt	nt
COc1ccc(CNC(=O)c2cn(Cc3ccccc3OC)c(=O)s2)cc1	i	i	nt	nt	nt	nt	nt	nt	nt	nt
COc1ccc(C2=NN(S(C)(=O)=O)C(c3cccs3)C2)cc1 (stereo unspecified)	i	i	i	i	i	nt	nt	nt	nt	nt
CCN(C[C@H]1N[C@@](CC)(C(=O)OC)[C@H]2C(=O)N(Cc3ccccc3)C(=O)[C@@H]12)C(=O)c1ccccc1	i	i	i	i	i	nt	nt	nt	nt	nt
N#CCCN1CCN(C(=O)c2c(N)no[n+]2[O-])CC1	i	i	i	i	i	nt	nt	nt	nt	nt
